ChEMBL document CHEMBL4270630

Columns and labels:
Influenza A virus [1] = assay: Antiviral activity against Influenza A virus A/PR/8/34(H1N1) infected in MDCK cells assessed as reduction in virus-induced cytopathic effect after 3 days by microscopic method; assay type: functional, organism-based, A/Puerto Rico/8/1934(H1N1); details: Influenza A virus, A/Puerto Rico/8/1934(H1N1), MDCK, 72 h
Outline: (§1)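 Semi-confluent MDCK cells were infected at an MOI of 0.0004 PFU/cell in Ultra-MDCK infection medium with 2 μg/mL TPCK-trypsin, together with compounds. After 3 days at 35 °C, CPE was scored by microscopy and confirmed by MTS formazan viability. EC50 is the concentration giving 50% inhibition of virus-induced CPE. Values are means of two to five independent tests.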

Influenza A virus [2] = assay: Antiviral activity against Influenza A virus A/PR/8/34(H1N1) infected in MDCK cells after 3 days by MTS assay; assay type: functional, organism-based, A/Puerto Rico/8/1934(H1N1); details: Influenza A virus, A/Puerto Rico/8/1934(H1N1), MDCK, 72 h; outline: as §1
Influenza A virus [3] = assay: Antiviral activity against Influenza A virus A/Virginia/ATCC3/2009(H1N1pdm) infected in MDCK cells assessed as reduction in virus-induced cytopathic effect after 3 days by microscopic method; assay type: functional, organism-based, Influenza A virus (A/Virginia/03/2009(H1N1)); details: 72 h; outline: as §1
Influenza A virus [4] = assay: Antiviral activity against Influenza A virus A/Virginia/ATCC3/2009(H1N1pdm) infected in MDCK cells after 3 days by MTS assay; assay type: functional, organism-based, Influenza A virus (A/Virginia/03/2009(H1N1)); details: 72 h; outline: as §1
H3N2 subtype [5] = assay: Antiviral activity against Influenza A virus A/HK/7/87(H3N2) infected in MDCK cells assessed as reduction in virus-induced cytopathic effect after 3 days by microscopic method; assay type: functional, organism-based; details: A/Hong Kong/7/1987(H3N2), 72 h; outline: as §1
H3N2 subtype [6] = assay: Antiviral activity against Influenza A virus A/HK/7/87(H3N2) infected in MDCK cells after 3 days by MTS assay; assay type: functional, organism-based; details: A/Hong Kong/7/1987(H3N2), 72 h; outline: as §1
Influenza B virus [7] = assay: Antiviral activity against Influenza B virus B/Ned/537/05 infected in MDCK cells assessed as reduction in virus-induced cytopathic effect after 3 days by microscopic method; assay type: functional, organism-based; details: B/Ned/537/05, MDCK, 72 h
Outline: (§2)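 Semi-confluent MDCK cells were infected at an MOI of 0.0004 PFU/cell in Ultra-MDCK infection medium with 2 μg/mL TPCK-trypsin, together with compounds. After 3 days at 35 °C, CPE was scored by microscopy and confirmed by MTS formazan viability. Values are means of two to five independent tests.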

Influenza B virus [8] = assay: Antiviral activity against Influenza B virus B/Ned/537/05 infected in MDCK cells after 3 days by MTS assay; assay type: functional, organism-based; details: B/Ned/537/05, MDCK, 72 h; outline: as §2
MDCK = assay: (§3) Cytotoxicity against MDCK cells assessed as reduction in cell viability after 3 days by MTS assay; assay type: cell-based, Canis lupus familiaris; details: dog, mdck, 72 h
[9] = Cytotoxicity against MDCK cells assessed as alteration in cell morphology after 3 days by microscopic method; assay type: cell-based, Canis lupus familiaris; details: dog
Outline: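 Mock-infected MDCK cells were treated with compounds in parallel with the antiviral assay, 3 days at 35 °C. MCC is the concentration causing minimal change in cell morphology by microscopy. CC50 is the 50% cytotoxic concentration by MTS formazan viability assay.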

Human coronavirus 229E [10] = assay: Antiviral activity against Human coronavirus 229E infected in HEL299 cells assessed as reduction in virus induced cytopathic effect after 5 days by microscopic method; assay type: functional, organism-based; details: HEL 299, 120 h
Outline: (§4)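 Confluent HEL 299 cells in medium with 2% FCS were exposed to HCoV-229E (100 CCID50/well) together with compounds and held for 5 days at 35 °C. EC50 (CPE reduction) and MCC (minimal morphology change) were determined by microscopy. SI is MCC/EC50.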

[11] = Cytotoxicity against HEL299 cells assessed as changes in cell morphology after 5 days by microscopic method; assay type: cell-based, HEL 299; details: human; outline: as §4
Human coronavirus 229E [12] = assay: Antiviral activity against Human coronavirus 229E infected in human A549 cells assessed as reduction in virus RNA level after 3 days by qRT-PCR method; assay type: functional; details: A549, 72 h
Outline: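 Confluent A549 cells were infected with HCoV-229E in 2% FCS medium with compounds present. The inoculum was removed at 1 h and compounds were kept on at 35 °C. Supernatants were harvested at day 3, lysed at 75 °C for 10 min, and viral genome copies counted by one-step qRT-PCR.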

[13] = Cytotoxicity against human A549 cells assessed as changes in cell morphology after 3 days by microscopic method; assay type: cell-based
Outline: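 Mock-infected A549 cells were incubated with compounds for 3 days. MCC is the concentration causing minimal change in cell morphology by microscopy.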

Influenza B virus [14] = assay: Antiviral activity against Influenza B virus B/HK/05/72 infected in MDCK cells assessed as reduction in virus-induced cytopathic effect after 3 days by microscopic method; assay type: functional, organism-based; details: B/Hong Kong/05/1972, MDCK, 72 h; outline: as §1
Influenza B virus [15] = assay: Antiviral activity against Influenza B virus B/HK/05/72 infected in MDCK cells after 3 days by MTS assay; assay type: functional, organism-based; details: B/Hong Kong/05/1972, MDCK, 72 h; outline: as §1
[16] = as §3; assay type: cell-based, Canis lupus familiaris; details: dog, MDCK cells

Compound | EC50 (Influenza A virus [1]) [µM] | EC50 (Influenza A virus [2]) [µM] | EC50 (Influenza A virus [3]) [µM] | EC50 (Influenza A virus [4]) [µM] | EC50 (H3N2 subtype [5]) [µM] | EC50 (H3N2 subtype [6]) [µM] | EC50 (Influenza B virus [7]) [µM] | EC50 (Influenza B virus [8]) [µM] | CC50 (MDCK) [µM] | MCC at 72 h [9] [µM] | EC50 (Human coronavirus 229E [10]) [µM] | MCC at 120 h [11] [µM] | EC90 (Human coronavirus 229E [12]) [µM] | EC99 (Human coronavirus 229E [12]) [µM] | MCC at 72 h [13] [µM] | EC50 (Influenza B virus [14]) [µM] | EC50 (Influenza B virus [15]) [µM] | CC50 at 72 h [16] [µM]
CCCCCCSC1=C(SCCCCCC)C(=O)N(CCOCCOCCOCCOCc2cn(C3C(=O)N[C@@H]4Cc5ccc(c(Cl)c5)Oc5cc6cc(c5O)Oc5ccc(cc5Cl)[C@@H](O[C@@H]5O[C@H](CO)[C@@H](O)[C@H](O)[C@H]5NC(C)=O)[C@H]5NC(=O)[C@H](NC(O)[C@@H]6NC(=O)[C@@H](NC4=O)c4cc(O)cc(c4)Oc4cc3ccc4O)c3ccc(O)c(c3)-c3c(O)cc(O)cc3[C@H](C(=O)O)NC5=O)nn2)C1=O (stereo not given in full) | 2 | 3.5 | 2.7 | 6 | 2 | 2.9 | 1.8 | 3.6 | 65 | 20 | 5.4 | ≥ 20 | 7.6 | 21 | > 50 |  |  | 
CC(=O)N[C@H]1[C@H](O[C@@H]2c3ccc(c(Cl)c3)Oc3cc4cc(c3O)Oc3ccc(cc3Cl)C[C@H]3NC(=O)[C@H](n5cc(COc6ccccc6)nn5)c5ccc(O)c(c5)Oc5cc(O)cc(c5)[C@H](NC3=O)C(=O)N[C@H]4C(O)N[C@H]3C(=O)N[C@H]2C(=O)N[C@@H](C(=O)O)c2cc(O)cc(O)c2-c2cc3ccc2O)O[C@H](CO)[C@@H](O)[C@@H]1O (stereo not given in full) | > 100 | > 100 | > 100 | > 100 | 11 | 11 |  |  |  | ≥ 20 |  |  |  |  |  | > 100 | > 100 | 41
CC(=O)N[C@H]1[C@H](O[C@@H]2c3ccc(c(Cl)c3)Oc3cc4cc(c3O)Oc3ccc(cc3Cl)C[C@H]3NC(=O)[C@H](n5cc(COc6cccc7ccccc67)nn5)c5ccc(O)c(c5)Oc5cc(O)cc(c5)[C@H](NC3=O)C(=O)N[C@H]4C(O)N[C@H]3C(=O)N[C@H]2C(=O)N[C@@H](C(=O)O)c2cc(O)cc(O)c2-c2cc3ccc2O)O[C@H](CO)[C@@H](O)[C@@H]1O (stereo not given in full) | 11 | 11 | 11 | 4.4 | 15 | 8 |  |  |  | 20 |  |  |  |  |  | 15 | 6.6 | 47
CCCCCCSC1=C(SCCCCCC)C(=O)N(Cc2cn(C3C(=O)N[C@@H]4Cc5ccc(c(Cl)c5)Oc5cc6cc(c5O)Oc5ccc(cc5Cl)[C@@H](O[C@@H]5O[C@H](CO)[C@@H](O)[C@H](O)[C@H]5NC(C)=O)[C@H]5NC(=O)[C@H](NC(O)[C@@H]6NC(=O)[C@@H](NC4=O)c4cc(O)cc(c4)Oc4cc3ccc4O)c3ccc(O)c(c3)-c3c(O)cc(O)cc3[C@H](C(=O)O)NC5=O)nn2)C1=O (stereo not given in full) | 3.1 | > 100 | 4 | 2.9 | 1.9 | 1.9 | 2.3 | 2.7 | 12 | ≥ 4 | 8.9 | ≥ 20 | 6.4 | 9.5 | ≥ 50 |  |  | 
CCCCCCSC1=C(SCCCCCC)C(=O)N([C@H]2C(=O)N[C@@H]3Cc4ccc(c(Cl)c4)Oc4cc5cc(c4O)Oc4ccc(cc4Cl)[C@@H](O[C@@H]4O[C@H](CO)[C@@H](O)[C@H](O)[C@H]4NC(C)=O)[C@H]4NC(=O)[C@H](NC(O)[C@@H]5NC(=O)[C@@H](NC3=O)c3cc(O)cc(c3)Oc3cc2ccc3O)c2ccc(O)c(c2)-c2c(O)cc(O)cc2[C@H](C(=O)O)NC4=O)C1=O (stereo not given in full) | > 100 | > 100 | > 100 | > 100 | > 100 | > 100 | > 100 | > 100 | 9.8 | 4 | 5.4 | ≥ 20 | 5.8 | 9.4 | 50 |  |  | 
CCCCCCCCOCc1cn(CCOCCOCCOCCOCc2cn([C@H]3C(=O)N[C@@H]4Cc5ccc(c(Cl)c5)Oc5cc6cc(c5O)Oc5ccc(cc5Cl)[C@@H](O[C@@H]5O[C@H](CO)[C@@H](O)[C@H](O)[C@H]5NC(C)=O)[C@H]5NC(=O)[C@H](NC(O)[C@@H]6NC(=O)[C@@H](NC4=O)c4cc(O)cc(c4)Oc4cc3ccc4O)c3ccc(O)c(c3)-c3c(O)cc(O)cc3[C@H](C(=O)O)NC5=O)nn2)nn1 (stereo not given in full) | > 100 | > 100 | > 100 | > 100 | > 100 | > 100 | > 100 | > 100 | 19 | 20 | 8.9 | 100 | 23 | 30 | > 50 |  |  | 
CCCCSC1=C(SCCCC)C(=O)N([C@H]2C(=O)N[C@@H]3Cc4ccc(c(Cl)c4)Oc4cc5cc(c4O)Oc4ccc(cc4Cl)[C@@H](O[C@@H]4O[C@H](CO)[C@@H](O)[C@H](O)[C@H]4NC(C)=O)[C@H]4NC(=O)[C@H](NC(O)[C@@H]5NC(=O)[C@@H](NC3=O)c3cc(O)cc(c3)Oc3cc2ccc3O)c2ccc(O)c(c2)-c2c(O)cc(O)cc2[C@H](C(=O)O)NC4=O)C1=O (stereo not given in full) | > 100 | > 100 | 2.9 | 2.6 | > 100 | > 100 | > 100 | > 100 | 8.6 | 4 | 5.4 | ≥ 20 | 4.1 | 10 | 50 |  |  | 
CC(=O)N[C@H]1[C@H](O[C@@H]2c3ccc(c(Cl)c3)Oc3cc4cc(c3O)Oc3ccc(cc3Cl)C[C@H]3NC(=O)[C@H](NS(=O)(=O)c5ccccc5)c5ccc(O)c(c5)Oc5cc(O)cc(c5)[C@H](NC3=O)C(=O)N[C@H]4C(O)N[C@H]3C(=O)N[C@H]2C(=O)N[C@@H](C(=O)O)c2cc(O)cc(O)c2-c2cc3ccc2O)O[C@H](CO)[C@@H](O)[C@@H]1O (stereo not given in full) | 16 | 27 | 46 | 52 | 25 | 23 | 51 | 21 | > 100 | 100 | 5.5 | ≥ 20 | 6.8 | 11 | > 50 |  |  | 
CCCCCCOCc1cn(CCOCCOCCOCCOCc2cn([C@H]3C(=O)N[C@@H]4Cc5ccc(c(Cl)c5)Oc5cc6cc(c5O)Oc5ccc(cc5Cl)[C@@H](O[C@@H]5O[C@H](CO)[C@@H](O)[C@H](O)[C@H]5NC(C)=O)[C@H]5NC(=O)[C@H](NC(O)[C@@H]6NC(=O)[C@@H](NC4=O)c4cc(O)cc(c4)Oc4cc3ccc4O)c3ccc(O)c(c3)-c3c(O)cc(O)cc3[C@H](C(=O)O)NC5=O)nn2)nn1 (stereo not given in full) | > 100 | > 100 | > 100 | > 100 | > 100 | > 100 | > 100 | > 100 | 51 | 100 | 44 | ≥ 100 | 25 | 44 | > 50 |  |  | 
